Assay results published in ChEMBL document CHEMBL1144785, “Antiplasmodial triterpenoids from Ekebergia capensis” (J Nat Prod, 2008).
Activity calls are given as the source filed them. No cut-off for these calls is given here.

Key:
[1] = system: Plasmodium falciparum; assay: Antiplasmodial activity against chloroquine-resistant Plasmodium falciparum K1; assay type: functional, organism-based
Method in brief: (§1)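 Synchronous cultures in RPMI 1640 with 10% human serum, 25 mM HEPES (pH 7.2), hypoxanthine and 2% hematocrit type O+ RBCs, under 5% CO2/5% O2/90% N2 at 37 °C. DMSO stocks were serially diluted 2-fold and added to infected RBCs at 0.5% parasitemia, then incubated 52 h. Ring forms on Giemsa smears were counted against controls. Single assay per concentration; IC50 by probit.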

[2] = system: Plasmodium falciparum; assay: Antiplasmodial activity against chloroquine-susceptible Plasmodium falciparum FCR3; assay type: functional, organism-based; method in brief: as §1
[3] = system: Plasmodium berghei; assay: Antimalarial activity in Plasmodium berghei NK65 infected ICR mice (Mus musculus) as reduced parasitemia at 100 mg/kg/day peroral dose for 4 days; assay type: functional; design: scale not given: the % may be the effect or the level left
Method in brief: (§2)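 Peters 4-day suppressive test in 7-week-old outbred SPF male ICR mice, five per group. Mice infected i.p. with 10^5 P. berghei NK65-parasitized erythrocytes taken from donor mice. Compound dissolved in DMSO and diluted with distilled water (final DMSO below 0.2%). Given orally by metal catheter once daily for 4 days, first dose 2–4 h p.i.; controls received distilled water. Day-4 Giemsa tail-blood smears scored microscopically; suppression calculated against controls.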

[4] = system: Plasmodium berghei; assay: Antimalarial activity in Plasmodium berghei NK65 infected ICR mice (Mus musculus) as reduced parasitemia at 250 mg/kg/day peroral dose for 4 days; assay type: functional; design: scale not given: the % may be the effect or the level left; details: route oral; method in brief: as §2
[5] = system: Plasmodium berghei; assay: Antimalarial activity in […] NK65 infected ICR mice (Mus musculus) as reduced parasitemia at 500 mg/kg/day peroral dose after 4 days; assay type: functional; design: scale not given: the % may be the effect or the level left; details: route oral
Method in brief: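 Male ICR mice, 7 weeks old, were infected ip with 10^5 P. berghei NK65-parasitized erythrocytes from donor mice, five per group. Dosing began 2–4 h p.i., given orally by metal catheter once daily for 4 days. Compound was in DMSO diluted with distilled water (final DMSO <0.2%); controls got water. On day 4, tail-vein Giemsa smears gave parasitemia; suppression was calculated versus control.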

## CC(=O)OC[C@](C)(O)[C@H](O)CC/C(C)=C/CC/C(C)=C/CC/C=C(\C)CC/C=C(\C)CC[C@@H](O)C(C)(C)O [EKEBERIN D5]
[1]
  IC50: 137 µM
[2]
  IC50: 55 µM

## C/C(=C\CC/C=C(\C)CC/C=C(\C)CC[C@@H](O)C(C)(C)O)CC/C=C(\C)CC[C@@H](O)C(C)(C)O
[1]
  IC50: 59 µM
[3]; route oral
  Activity: 26.5%
[4]
  Activity: 26.5%
[5]
  Activity: 20.5%
[2]
  IC50: 55 µM

## CC(=O)OC[C@](C)(O)[C@@H](CC/C(C)=C/CC/C(C)=C/CC/C=C(\C)CC/C=C(\C)CC[C@@H](O)C(C)(C)O)OC(C)=O
[1]
  IC50: 97 µM
[2]
  IC50: 113 µM

## CC1(C)C(=O)C=C[C@]2(C)[C@H]3CC[C@@]4(C)[C@H](c5ccco5)OC(=O)[C@H]5O[C@]54[C@]3(C)C(=O)C[C@@H]12
[2]
  IC50: 6 µM

## C/C(=C\CC/C=C(\C)CC[C@@H](O)[C@]1(C)CC[C@H](C(C)(C)O)O1)CC[C@@H](O)[C@]1(C)CC[C@H](C(C)(C)O)O1 [EKEBERIN D4]
[2]
  IC50: 40 µM

## C/C(=C\CC/C=C(\C)CC/C=C(\C)CC[C@@H](O)[C@@](C)(O)CO)CC/C=C(\C)CC[C@@H](O)C(C)(C)O
[1]
  IC50: 7 µM
[3]
  Activity: inactive
[4]
  Activity: 41.2%
[5]
  Activity: 52.9%
[2]
  IC50: 18 µM
